Measurements published in ChEMBL document CHEMBL1126647, “Fluorine-18-labeled progestin ketals: synthesis and target tissue uptake selectivity of potential imaging agents for receptor-positive breast tumors” (J Med Chem, 1993).

Experiments:
[1] = biological target: T1, Progesterone receptor (Rattus norvegicus) (UniProt Q63449); assay: Relative binding affinity for progesterone receptor compared to R5020
T1 sequence (whole entry): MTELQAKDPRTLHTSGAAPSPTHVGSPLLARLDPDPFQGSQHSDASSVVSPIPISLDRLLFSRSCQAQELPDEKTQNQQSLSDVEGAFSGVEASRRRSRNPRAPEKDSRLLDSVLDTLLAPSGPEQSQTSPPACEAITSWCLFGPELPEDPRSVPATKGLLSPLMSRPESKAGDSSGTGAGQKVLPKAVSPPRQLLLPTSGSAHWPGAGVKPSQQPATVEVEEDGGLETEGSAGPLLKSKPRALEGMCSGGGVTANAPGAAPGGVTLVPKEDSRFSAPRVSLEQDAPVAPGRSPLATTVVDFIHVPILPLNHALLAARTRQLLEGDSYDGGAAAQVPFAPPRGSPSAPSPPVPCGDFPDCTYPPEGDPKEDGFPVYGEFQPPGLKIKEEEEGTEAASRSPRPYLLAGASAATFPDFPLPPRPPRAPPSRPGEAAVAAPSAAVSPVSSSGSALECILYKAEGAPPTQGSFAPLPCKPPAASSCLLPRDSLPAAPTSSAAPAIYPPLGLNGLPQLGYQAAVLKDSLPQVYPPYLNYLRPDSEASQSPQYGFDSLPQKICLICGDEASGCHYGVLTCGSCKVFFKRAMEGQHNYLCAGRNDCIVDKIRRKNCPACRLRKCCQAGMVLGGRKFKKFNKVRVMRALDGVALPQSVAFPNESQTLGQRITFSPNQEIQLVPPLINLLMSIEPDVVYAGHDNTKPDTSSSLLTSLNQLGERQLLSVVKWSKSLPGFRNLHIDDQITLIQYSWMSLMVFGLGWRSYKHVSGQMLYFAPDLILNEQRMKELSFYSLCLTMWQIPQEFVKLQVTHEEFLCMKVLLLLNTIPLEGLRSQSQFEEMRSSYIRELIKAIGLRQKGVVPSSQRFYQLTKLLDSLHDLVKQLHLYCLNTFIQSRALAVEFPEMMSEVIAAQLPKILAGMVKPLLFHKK

[2] = Partition coefficient (logP); format: physicochemical; settings: octanol/water
Outline: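 Octanol/water partition measured as log P by the Minick method. For some reference progestins, log P was also measured by shake flask.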

[3] = biological target: T2, Mineralocorticoid receptor (Rattus norvegicus) (UniProt P22199); assay: Relative binding affinity (RBA) for mineralocorticoid receptor compared to aldosterone
T2 sequence (whole entry): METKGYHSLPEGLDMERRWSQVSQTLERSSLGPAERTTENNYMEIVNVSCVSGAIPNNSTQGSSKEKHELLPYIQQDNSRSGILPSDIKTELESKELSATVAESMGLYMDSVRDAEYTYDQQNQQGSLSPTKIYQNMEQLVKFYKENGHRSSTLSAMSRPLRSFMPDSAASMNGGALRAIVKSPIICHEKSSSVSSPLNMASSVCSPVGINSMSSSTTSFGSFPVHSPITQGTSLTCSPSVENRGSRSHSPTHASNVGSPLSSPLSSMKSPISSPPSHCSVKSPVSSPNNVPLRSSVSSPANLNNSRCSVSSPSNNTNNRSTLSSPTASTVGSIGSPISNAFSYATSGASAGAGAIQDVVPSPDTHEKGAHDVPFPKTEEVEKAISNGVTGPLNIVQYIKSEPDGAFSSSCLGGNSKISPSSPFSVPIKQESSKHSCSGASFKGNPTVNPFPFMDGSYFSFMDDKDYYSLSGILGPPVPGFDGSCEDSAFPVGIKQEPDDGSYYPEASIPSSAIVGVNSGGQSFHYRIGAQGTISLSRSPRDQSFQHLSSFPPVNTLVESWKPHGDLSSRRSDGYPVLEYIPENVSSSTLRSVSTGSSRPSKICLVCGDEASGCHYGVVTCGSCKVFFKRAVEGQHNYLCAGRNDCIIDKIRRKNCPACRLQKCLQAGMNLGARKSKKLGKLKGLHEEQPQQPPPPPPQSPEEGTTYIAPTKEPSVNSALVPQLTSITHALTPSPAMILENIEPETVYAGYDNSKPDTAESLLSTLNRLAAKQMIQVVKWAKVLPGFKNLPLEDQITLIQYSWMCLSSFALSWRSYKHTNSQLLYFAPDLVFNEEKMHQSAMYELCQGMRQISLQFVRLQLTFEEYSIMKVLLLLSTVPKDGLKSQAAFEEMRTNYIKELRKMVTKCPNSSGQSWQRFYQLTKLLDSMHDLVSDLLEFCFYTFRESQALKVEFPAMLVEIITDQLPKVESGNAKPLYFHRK

[4] = biological target: T1, Progesterone receptor (Rattus norvegicus); assay: Tissue distribution in kidney 1 hr after [18F]4 injection into estrogen-primed immature rats at normal dose; format: functional, tissue-based
Outline: (§1)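 Female Sprague-Dawley rats, 23 days old, primed with estradiol 5 μg s.c. in 20% ethanol/sunflower oil on two days and used 24 h later. Under ether, they received 51 μCi tracer (30 Ci/mmol) iv via the tail vein in 0.1 mL 10% ethanol/saline. Killed by decapitation at 1 h; tissues weighed and gamma-counted. Results as %ID/g or tissue ratios, mean ± SD, n = 5.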

[5] = biological target: T1, Progesterone receptor (Rattus norvegicus); assay: Tissue distribution in uterus/muscle 1 hr after [18F]4 injection into estrogen-primed immature rats at normal dose; format: functional, tissue-based; outline: as §1
[6] = biological target: T1, Progesterone receptor (Rattus norvegicus); assay: Tissue distribution in muscle 1 hr after [18F]4 injection into estrogen-primed immature rats at normal dose; format: functional, tissue-based; outline: as §1
[7] = biological target: T1, Progesterone receptor (Rattus norvegicus); assay: Tissue distribution in uterus 1 hr after [18F]4 injection into estrogen-primed immature rats at normal dose; format: functional, tissue-based; outline: as §1

| SMILES | relative binding affinity (RBA) [1] | logP [2] | relative binding affinity (RBA) [3] | Injected dose/g [4] | Injected dose/g [5] | Injected dose/g [6] | Injected dose/g [7] |
| --- | --- | --- | --- | --- | --- | --- | --- |
| C[C@]1(c2ccc(F)cc2)O[C@@H]2CC3C4CCC5=CC(=O)CC[C@@H]5C4CC[C@]3(C)[C@]2(C(=O)CO)O1 (stereo partly specified) | 1.3 | 4.84 | – | – | – | – | – |
| CC(=O)[C@H]1CC[C@H]2[C@@H]3CCC4=CC(=O)CC[C@]4(C)[C@H]3CC[C@]12C | 13 | – | – | – | – | – | – |
| CCC(=O)[C@@]1(C)CC[C@H]2[C@@H]3CCC4=CC(=O)CCC4=C3CC[C@@]21C [PROMEGESTONE] | 100 | 4.05 | 0.93 | – | – | – | – |
| CC[C@@H]1C[C@H]2[C@@H]3CCC4=CC(=O)CC[C@@H]4[C@H]3CC[C@]2(C)[C@H]1C(=O)CF | 700 | 4.66 | 3.2 | 1.05% | 16% | 0.42% | 6.43% |
| CC[C@@H]1C[C@H]2[C@@H]3CCC4=CC(=O)CC[C@@H]4[C@H]3CC[C@]2(C)[C@H]1C(=O)CO | 200 | 4.01 | 0.92 | – | – | – | – |
